Assay results published in ChEMBL document CHEMBL1137710, “Synthesis and in vitro antitumor activity of new quinoxaline derivatives” (2009).

Columns and labels:
Format in all cases: functional
PC-3 = assay: Growth inhibition of human PC3 cells after 48 hrs by sulforhodamine B assay; details: PC-3, 48 h
Method in brief: (§1)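 NCI 60-human-tumor-cell-line panel, with compounds tested over a 5-log dose range. Values are taken from dose-response curves as log10 molar concentrations: GI50 is 50% net growth inhibition, TGI is total growth inhibition, and LC50 is 50% net cell death.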

OVCAR-5 = assay: Growth inhibition of human OVCAR5 cells after 48 hrs by sulforhodamine B assay; details: OVCAR-5, 48 h; method in brief: as §1
MDA-MB-435 = assay: Growth inhibition of human MDA-MB-435 cells after 48 hrs by sulforhodamine B assay; details: MDA-MB-435, 48 h; method in brief: as §1
TK-10 = assay: Growth inhibition of human TK10 cells after 48 hrs by sulforhodamine B assay; details: TK-10, 48 h
Method in brief: (§2)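 Run in the NCI 60-human-tumour-cell-line panel, tested over a 5-log dose range. Dose–response curves gave three values per cell line, each as a log10 molar concentration: GI50 (50% inhibition of net cell growth), TGI (total inhibition of net growth) and LC50 (50% net cell death). The mean graph midpoint is the arithmetic mean over all lines, with insensitive lines entered at the highest concentration tested.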

OVCAR-4 = assay: Growth inhibition of human OVCAR4 cells after 48 hrs by sulforhodamine B assay; details: OVCAR-4, 48 h; method in brief: as §1
MCF7 = assay: Anticancer activity against human MCF7 cells assessed as cell growth at 100 uM after 48 hrs by sulforhodamine B assay; details: MCF7, 48 h, read-out: Activity
LOX IMVI = assay: Growth inhibition of human LOXIMVI cells after 48 hrs by sulforhodamine B assay; method in brief: as §1
MDA-MB-231 = assay: Growth inhibition of human MDA-MB-231 cells after 48 hrs by sulforhodamine B assay; details: MDA-MB-231, 48 h; method in brief: as §1
A549 = assay: Growth inhibition of human A549 cells after 48 hrs by sulforhodamine B assay; details: A549, 48 h; method in brief: as §1
SW-620 = assay: Growth inhibition of human SW620 cells after 48 hrs by sulforhodamine B assay; details: SW-620, 48 h; method in brief: as §2
RXF 393 = assay: Growth inhibition of human RXF393 cells after 48 hrs by sulforhodamine B assay; details: RXF 393, 48 h; method in brief: as §1
DU-145 = assay: Growth inhibition of human DU145 cells after 48 hrs by sulforhodamine B assay; details: DU-145, 48 h; method in brief: as §1
U-251 = assay: Growth inhibition of human U251 cells after 48 hrs by sulforhodamine B assay; details: U-251, 48 h; method in brief: as §2
COLO 205 = assay: Growth inhibition of human COLO205 cells after 48 hrs by sulforhodamine B assay; details: COLO 205, 48 h; method in brief: as §1
OVCAR-8 = assay: Growth inhibition of human OVCAR8 cells after 48 hrs by sulforhodamine B assay; details: OVCAR-8, 48 h; method in brief: as §1
SK-MEL-5 = assay: Growth inhibition of human SK-MEL-5 cells after 48 hrs by sulforhodamine B assay; details: SK-MEL-5, 48 h; method in brief: as §1
IGROV-1 = assay: Growth inhibition of human IGROV1 cells after 48 hrs by sulforhodamine B assay; details: IGROV-1, 48 h; method in brief: as §1
786-0 = assay: Growth inhibition of human 786-0 cells after 48 hrs by sulforhodamine B assay; details: 786-0, 48 h; method in brief: as §1
M14 = assay: Growth inhibition of human M14 cells after 48 hrs by sulforhodamine B assay; details: M14, 48 h; method in brief: as §1
HCT-116 = assay: Growth inhibition of human HCT116 cells after 48 hrs by sulforhodamine B assay; details: HCT-116, 48 h; method in brief: as §1
SF-268 = assay: Growth inhibition of human SF268 cells after 48 hrs by sulforhodamine B assay; details: SF-268, 48 h; method in brief: as §1
CAKI-1 = assay: Growth inhibition of human Caki1 cells after 48 hrs by sulforhodamine B assay; details: CAKI-1, 48 h; method in brief: as §1
SF-295 = assay: Growth inhibition of human SF295 cells after 48 hrs by sulforhodamine B assay; details: SF-295, 48 h; method in brief: as §1
[1] = Growth inhibition of human Hs 578T cells after 48 hrs by sulforhodamine B assay; method in brief: as §1
NCI-H460 = assay: Anticancer activity against human NCI-H460 cells assessed as cell growth at 100 uM after 48 hrs by sulforhodamine B assay; details: NCI-H460, 48 h, read-out: Activity
NCI-H522 = assay: Growth inhibition of human NCI-H522 cells after 48 hrs by sulforhodamine B assay; details: NCI-H522, 48 h; method in brief: as §1
SK-MEL-28 = assay: Growth inhibition of human SK-MEL-28 cells after 48 hrs by sulforhodamine B assay; details: SK-MEL-28, 48 h; method in brief: as §1
NCI-H322M = assay: Growth inhibition of human NCI-H322M cells after 48 hrs by sulforhodamine B assay; method in brief: as §1
NCI/ADR-RES = assay: Growth inhibition of human NCI/ADR-RES cells after 48 hrs by sulforhodamine B assay; method in brief: as §1
K562 = assay: Growth inhibition of human K562 cells after 48 hrs by sulforhodamine B assay; details: K562, 48 h; method in brief: as §1
[2] = read-out: pLC50 (the source's name) (converted)

Q: Which GI50 (PC-3) does the source give for `COc1ccc(Oc2nc3cc(N)cc(N)c3nc2-c2ccccc2)cc1` here?
A: 15.1 µM

Q: What about the CC50 (PC-3; [2]) of the same molecule?
A: > 100 µM

Q: What about the TGI (PC-3; read-out: pTGI (converted)) of the same molecule?
A: > 100 µM

Q: And the GI50 (OVCAR-5)?
A: 95.5 µM

Q: And the CC50 (OVCAR-5; [2])?
A: > 100 µM

Q: And the TGI (OVCAR-5; read-out: pTGI (converted))?
A: > 100 µM

Q: And the GI50 (MDA-MB-435)?
A: 40.7 µM

Q: And the CC50 (MDA-MB-435; [2])?
A: > 100 µM

Q: And the TGI (MDA-MB-435; read-out: pTGI (converted))?
A: > 100 µM

Q: What about the GI50 (TK-10) of the same molecule?
A: 53.7 µM

Q: What about the CC50 (TK-10; [2]) of the same molecule?
A: > 100 µM

Q: What about the TGI (TK-10; read-out: pTGI (converted)) of the same molecule?
A: > 100 µM

Q: What about the GI50 (OVCAR-4) of the same molecule?
A: 3.72 µM

Q: And the CC50 (OVCAR-4; [2])?
A: > 100 µM

Q: What about the TGI (OVCAR-4; read-out: pTGI (converted)) of the same molecule?
A: 24.5 µM

Q: What about the growth at 100 µM (MCF7) of the same molecule?
A: -89%

Q: What about the GI50 (LOX IMVI) of the same molecule?
A: 34.7 µM

Q: What about the LC50 (LOX IMVI) of the same molecule?
A: > 100 µM

Q: What about the TGI (LOX IMVI; read-out: pTGI (converted)) of the same molecule?
A: > 100 µM

Q: What about the GI50 (MDA-MB-231) of the same molecule?
A: 20.4 µM

Q: What about the CC50 (MDA-MB-231; [2]) of the same molecule?
A: > 100 µM

Q: What about the TGI (MDA-MB-231; read-out: pTGI (converted)) of the same molecule?
A: 64.6 µM

Q: And the GI50 (A549)?
A: 37.2 µM

Q: And the LC50 (A549)?
A: > 100 µM

Q: What about the TGI (A549; read-out: pTGI (converted)) of the same molecule?
A: > 100 µM

Q: What about the GI50 (SW-620) of the same molecule?
A: 89.1 µM

Q: And the CC50 (SW-620; [2])?
A: > 100 µM

Q: What about the TGI (SW-620; read-out: pTGI (converted)) of the same molecule?
A: > 100 µM

Q: And the GI50 (RXF 393)?
A: 20 µM

Q: What about the CC50 (RXF 393; [2]) of the same molecule?
A: > 100 µM

Q: What about the TGI (RXF 393; read-out: pTGI (converted)) of the same molecule?
A: 74.1 µM

Q: What about the GI50 (DU-145) of the same molecule?
A: 69.2 µM

Q: And the CC50 (DU-145; [2])?
A: > 100 µM

Q: And the TGI (DU-145; read-out: pTGI (converted))?
A: > 100 µM

Q: And the GI50 (U-251)?
A: 26.3 µM

Q: And the LC50 (50% net cell kill) (U-251)?
A: > 100 µM

Q: What about the TGI (U-251; read-out: pTGI (converted)) of the same molecule?
A: > 100 µM

Q: And the GI50 (COLO 205)?
A: > 100 µM

Q: What about the LC50 (50% net cell kill) (COLO 205) of the same molecule?
A: > 100 µM

Q: And the TGI (COLO 205; read-out: pTGI (converted))?
A: > 100 µM

Q: And the GI50 (OVCAR-8)?
A: 32.4 µM

Q: And the CC50 (OVCAR-8; [2])?
A: > 100 µM

Q: What about the TGI (OVCAR-8; read-out: pTGI (converted)) of the same molecule?
A: > 100 µM

Q: What about the GI50 (SK-MEL-5) of the same molecule?
A: 44.7 µM

Q: And the CC50 (SK-MEL-5; [2])?
A: > 100 µM

Q: What about the TGI (SK-MEL-5; read-out: pTGI (converted)) of the same molecule?
A: > 100 µM

Q: What about the GI50 (IGROV-1) of the same molecule?
A: 25.1 µM

Q: What about the CC50 (IGROV-1; [2]) of the same molecule?
A: > 100 µM

Q: What about the TGI (IGROV-1; read-out: pTGI (converted)) of the same molecule?
A: > 100 µM

Q: And the GI50 (786-0)?
A: 24.5 µM

Q: What about the CC50 (786-0; [2]) of the same molecule?
A: > 100 µM

Q: What about the TGI (786-0; read-out: pTGI (converted)) of the same molecule?
A: > 100 µM

Q: What about the GI50 (M14) of the same molecule?
A: > 100 µM

Q: What about the CC50 (M14; [2]) of the same molecule?
A: > 100 µM

Q: What about the TGI (M14; read-out: pTGI (converted)) of the same molecule?
A: > 100 µM

Q: And the GI50 (HCT-116)?
A: 28.8 µM

Q: And the LC50 (concentration causing 50% net cell death) (HCT-116)?
A: > 100 µM

Q: And the TGI (HCT-116; read-out: pTGI (converted))?
A: 75.9 µM

Q: What about the GI50 (SF-268) of the same molecule?
A: 20.9 µM

Q: What about the LC50 (SF-268) of the same molecule?
A: > 100 µM

Q: What about the TGI (SF-268; read-out: pTGI (converted)) of the same molecule?
A: > 100 µM

Q: What about the GI50 (CAKI-1) of the same molecule?
A: 79.4 µM

Q: And the CC50 (CAKI-1; [2])?
A: > 100 µM

Q: And the TGI (CAKI-1; read-out: pTGI (converted))?
A: > 100 µM

Q: And the GI50 (SF-295)?
A: 23.4 µM

Q: What about the LC50 (50% net cell kill) (SF-295) of the same molecule?
A: > 100 µM

Q: And the TGI (SF-295; read-out: pTGI (converted))?
A: 52.5 µM

Q: And the GI50 [1]?
A: 24.5 µM

Q: And the CC50 [1, 2]?
A: > 100 µM

Q: And the TGI ([1]; read-out: pTGI (converted))?
A: > 100 µM

Q: What about the growth at 100 µM (NCI-H460) of the same molecule?
A: -48%

Q: What about the GI50 (NCI-H522) of the same molecule?
A: 31.6 µM

Q: What about the LC50 (NCI-H522) of the same molecule?
A: > 100 µM

Q: What about the TGI (NCI-H522; read-out: pTGI (converted)) of the same molecule?
A: > 100 µM

Q: What about the GI50 (SK-MEL-28) of the same molecule?
A: 19.5 µM

Q: What about the CC50 (SK-MEL-28; [2]) of the same molecule?
A: > 100 µM

Q: And the TGI (SK-MEL-28; read-out: pTGI (converted))?
A: 49 µM

Q: What about the GI50 (NCI-H322M) of the same molecule?
A: > 100 µM

Q: What about the LC50 (NCI-H322M) of the same molecule?
A: > 100 µM

Q: And the TGI (NCI-H322M; read-out: pTGI (converted))?
A: > 100 µM

Q: And the GI50 (NCI/ADR-RES)?
A: 60.3 µM

Q: What about the CC50 (NCI/ADR-RES; [2]) of the same molecule?
A: > 100 µM

Q: And the TGI (NCI/ADR-RES; read-out: pTGI (converted))?
A: > 100 µM

Q: And the GI50 (K562)?
A: 26.3 µM

Q: And the LC50 (K562)?
A: > 100 µM

Q: And the TGI (K562; read-out: pTGI (converted))?
A: > 100 µM
